Screens deposited in PubChem by several laboratories.
The list is not random: actives were taken first. Their share in the collection is about 1.9%.
NTR1 ag: NTR1 (human) agonism; 330,000 compounds, 0.17% hits; NTR1-U2OS beta-arrestin-GFP spot imaging, agonist mode; activation, % at 20 µM; AID 493036; P30989;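 active = activation at or above 40% of the spot to cytoplasm intensity ratio, with at least 20 cells analyzed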;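 note: 0% = DMSO without peptide and 100% = 100 nM NTR1 peptide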
MC4R antagonist: human MC4R antagonism in cAMP assay; AID 540295; inhibition, % at 6.5 µM; P32245; 360,000 compounds, 0.48% hits; MC4R-expressing cells, MTII-stimulated cAMP, LANCE TR-FRET;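 active = inhibition above its plate's cutoff, the mean of tested wells on that plate plus 3 SD, cut at about 29% in these data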;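 note: 0% = Melanotan II alone and 100% = Melanotan II plus saturating MCL0020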
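Assay system: U2OS-MC4R stable cell line; Also added: Melanotan II; Technique: Eu-cAMP/anti-cAMP TR-FRET, emission 671 nm; Times: 30-min compound, 1-h challenge, 1-h detection, room temperature.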
TLR9-MyD88 block: TLR9-MyD88 interaction inhibition; Q9NR96+Q99836; CHO BLA complementation TLR9-MyD88, CCF4 FRET ratio; inhibition, % at 4.98 µM; 340,000 compounds, 0.21% hits; AID 504734;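 active = inhibition above the mean over all tested compounds plus 3 SD, cut at about 21% in these data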;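 note: 0% = DMSO only wells and 100% = clavulanate BLA inhibitor control wells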
TLR4-MyD88 BLA: blocks binding of human TLR4 to MyD88; inhibition, % at 8.4 µM; O00206+Q99836; HeLa CL3-4 TLR4/MyD88 BLA complementation, FRET ratio; AID 861; 200,000 compounds, 0.18% hits; in the data active = inhibition above about 25%;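 note: 0% = vehicle and 100% = reference inhibitor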
Target sequence (O00206 whole entry, looked up): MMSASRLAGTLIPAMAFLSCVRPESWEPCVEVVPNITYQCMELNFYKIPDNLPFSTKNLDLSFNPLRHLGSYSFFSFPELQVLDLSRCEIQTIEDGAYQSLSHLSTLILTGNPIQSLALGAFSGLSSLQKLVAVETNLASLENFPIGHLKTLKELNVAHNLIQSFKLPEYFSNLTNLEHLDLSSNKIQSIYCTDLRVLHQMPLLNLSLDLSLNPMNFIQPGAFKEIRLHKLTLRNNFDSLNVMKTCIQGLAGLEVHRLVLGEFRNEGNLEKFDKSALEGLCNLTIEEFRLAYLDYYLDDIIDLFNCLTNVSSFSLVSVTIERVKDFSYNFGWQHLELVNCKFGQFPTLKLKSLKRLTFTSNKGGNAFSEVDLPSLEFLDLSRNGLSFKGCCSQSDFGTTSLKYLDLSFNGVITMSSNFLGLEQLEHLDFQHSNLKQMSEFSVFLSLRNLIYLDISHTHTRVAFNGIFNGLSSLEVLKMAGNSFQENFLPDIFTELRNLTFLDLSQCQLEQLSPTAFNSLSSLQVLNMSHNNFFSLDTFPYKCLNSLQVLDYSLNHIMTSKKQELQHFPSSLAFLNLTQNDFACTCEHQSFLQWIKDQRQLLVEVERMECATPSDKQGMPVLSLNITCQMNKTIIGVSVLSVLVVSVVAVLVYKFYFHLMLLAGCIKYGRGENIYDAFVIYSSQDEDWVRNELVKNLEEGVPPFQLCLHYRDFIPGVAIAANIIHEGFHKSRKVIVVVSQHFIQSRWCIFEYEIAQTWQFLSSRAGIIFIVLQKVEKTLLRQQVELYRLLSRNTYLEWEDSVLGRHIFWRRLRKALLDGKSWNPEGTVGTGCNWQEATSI
Target sequence (Q99836 whole entry, looked up): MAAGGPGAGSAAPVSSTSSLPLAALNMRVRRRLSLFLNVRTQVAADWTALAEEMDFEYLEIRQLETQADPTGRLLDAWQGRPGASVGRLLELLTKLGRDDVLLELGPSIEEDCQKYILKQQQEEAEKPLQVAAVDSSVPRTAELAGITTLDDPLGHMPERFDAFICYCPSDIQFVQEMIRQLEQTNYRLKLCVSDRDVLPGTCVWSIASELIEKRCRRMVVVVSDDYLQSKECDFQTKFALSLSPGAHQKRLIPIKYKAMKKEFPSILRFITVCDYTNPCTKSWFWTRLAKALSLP
NOD2-RIPK2 inh: NOD2-RIPK2 protein interaction inhibition; AID 624267; inhibition, % at 4.98 µM; O43353; CHO BLA complementation NOD2-RIPK2, CCF4 ratio; 360,000 compounds, 0.38% hits; in the data active = inhibition above about 21%;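 note: 0% = vehicle only and 100% = reference blocker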
MC4R barr agon: activates human MC4R beta-arrestin recruitment | activation, % at 8.9 µM | U2OS MC4R beta-arrestin complementation, luminescence; percent of melanotan II response, DMSO zero | 360,000 compounds, 0.98% hits | AID 540308;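 active = activation above a per-plate cutoff, the mean activation of sample wells on that plate plus 3 SD, cut at about 8% in these data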
* = called active by the depositor; / = no result shown.

SMILES	NTR1 ag	MC4R antagonist	TLR9-MyD88 block	TLR4-MyD88 BLA	NOD2-RIPK2 inh	MC4R barr agon
CC(C)CN(Cc1cc(=O)oc2cc(-c3ccccc3)c(O)cc12)CC(C)C	14	12	-2	/	1	11*
CN(c1ccccc1)c1nc(N)c([N+](=O)[O-])c(Nc2ccc(F)cc2)n1	13	8	-13	/	-11	2
Cc1ccc(-c2nsc(SCC(=O)NCc3ccc4c(c3)OCO4)n2)cc1	3	5	-3	-3	-3	0
c1ccc(CN2CCC(CNc3ncnc4ccccc34)C2)cc1 (stereo not drawn)	/	9	1	/	-8	1
CCOC(=O)CCc1c(C)c2ccc(OCc3ccc([N+](=O)[O-])cc3)cc2oc1=O	0	11	-10	2	-2	13*
Oc1cccc2ccc(Nc3ccccn3)nc12	2	3	-4	-9	4	8.7*
O=C(CN(Cc1ccccc1)S(=O)(=O)c1ccccc1)N/N=C/c1ccc2c(c1)OCO2	4	10	-2	-13	-7	4
COc1ccc2sc(-c3ccccc3OC)c(C#Cc3cncn3C)c2c1	18	12	-9	/	3	8.6*
Cc1cccc(C(=O)Oc2ccc(/C=N/NC(=O)c3ccccc3O)cc2)c1	22	3	-9	1	-10	4
O=C(NCCN1CCN(c2ccccc2)CC1)c1ccc2c(c1)[nH]c(=S)n1c3ccccc3nc21	-2	8	-11	-9	-11	8.9*
COc1ccc(S(=O)(=O)NCc2nc3nc(C)cc(C)n3n2)cc1OC	0	-9	-5	/	-13	-1
Cn1cc(C(=O)C(=O)NCCc2ccccc2)c2ccccc21	0	3	4	/	-2	-2
Cc1ccc(C)c2nc(SCC(=O)NCc3cccs3)c(C#N)cc12	-2	18	-2	-12	1	-2
CCCCOc1ccc(C(=O)N/C(=C\c2cccc([N+](=O)[O-])c2)C(=O)OCCC)cc1	3	16	-10	10	-4	8.8*
C=C(C)COc1ccc(-c2[nH]ncc2Oc2ccccc2OC)c(O)c1	15	17	6	-6	3	8.9*
CCCC(=O)NC(=S)Nc1ccc(N2CCN(C(=O)c3cccs3)CC2)cc1	-2	27	-2	-1	3	1
COc1ccccc1C(=O)NC(=Nc1nc2ccccc2o1)NC(=O)c1ccccc1OC	40*	10	-13	5	-15	-2
Cc1cccc(N2C(=O)Cc3ccccc3C2=O)c1	-1	2	3	/	1	0
COc1ccc(CNC(=O)c2cc3c(C)nc4ccccc4c3o2)c(OC)c1	2	6	/	-10	14	8.6*
Cc1ccc(-c2cc(C(=O)Nc3ccncc3)c3ccccc3n2)cc1	1	6	-1	/	4	8.9*
CCCCc1nnc(SC(C)C(=O)Nc2nccs2)n1C (stereo not drawn)	0	2	-5	/	2	-5
CC(C)CN1C(=O)c2ccc(C(=O)Nc3ccccc3C(=O)O)cc2C1=O	0	16	0	/	-3	-1
Cc1cc(C)cc(OCC(=O)OC/C(O)=C(\C#N)c2nc3ccccc3[nH]2)c1	1	-5	-1	-6	1	14*
Cc1c(C(=O)Oc2ccc(-c3cnc4ccccc4n3)cc2)cccc1[N+](=O)[O-]	-1	6	6	-10	-7	3
CC(C)(C)c1ccc(OCc2ccc(C(=O)N/N=C/c3ccc([N+](=O)[O-])cc3)o2)cc1	0	11	-3	-10	-12	9.1*
SMILES	NTR1 ag	MC4R antagonist	TLR9-MyD88 block	TLR4-MyD88 BLA	NOD2-RIPK2 inh	MC4R barr agon
COC(=O)[C@]12CCCCC=C1N(Cc1ccc3c(c1)OCO3)C(=O)[C@H](CC(=O)NCCCCc1ccccc1)C2	/	/	/	/	-6	/
O=C(CSc1nnc(COc2ccc(Cl)cc2Cl)o1)Nc1ccccn1	0	6	2	/	-2	8.9*
COc1ccc(C(C[N+](=O)[O-])C2(c3ccc(OC)c(OC)c3)C(=O)c3ccccc3C2=O)cc1 (stereo not drawn)	/	-8	19	15	82*	0
CCC[C@@H](CN1CCC[C@H]1CN1C(N)=NC[C@@H]1Cc1ccccc1)N1C[C@@H]([C@H](C)CC)N(CCCC2CCCC2)C1=N	5	39*	-3	/	-1	3
CCC(=O)NC(=S)Nc1cccc(Cl)c1N1CCCCC1	50*	4	6	-2	-4	0
FC(F)(F)c1cccc(N2CCN(C(=S)NC3CCCC3)CC2)c1	2	11	0	1	-5	8.3*
CCN1C(=O)/C(=C\c2ccc(F)cc2)N=C1SCC(=O)NCc1ccco1	0	2	5	-8	-26	8.6*
COc1ccc([C@H]2CC(=O)C=C(c3cccc(F)c3OC)C2)cc1	-1	0	2	/	-2	-1
CC(=O)Nc1cc(-c2ccccc2N(C)C)cn2c(-c3ccc(S(C)(=O)=O)cc3)cnc12	/	14	/	/	10	3
Cc1ccccc1NC(=O)C(=O)c1cn(C)c2ccccc12	0	-3	7	-9	-2	12*
COc1ccc(NC(=O)c2oc3ccccc3c2NC(=O)C2CC2)c(OC)c1	16	-1	-4	/	1	3
Cc1ccccc1C[n+]1cccc2ccccc21	1	1	4	/	-5	-2
COc1cc(-c2cnc3c(NC(C)=O)cc(-c4ccc(N5CCN(C)CC5)cc4)cn23)cc(OC)c1OC	/	0	/	/	3	3
Cc1cccc(NC(=O)CCCN2C(=O)c3cccc4cccc(c34)C2=O)c1	2	0	4	3	-1	3
COc1ccccc1NS(=O)(=O)c1cccc(NC(=O)Nc2ccccc2)c1	8	8	-16	-4	5	0
N#CC(c1ccccc1)C(CC(=O)c1ccccc1)c1ccccc1 (stereo not drawn)	/	3	-5	/	-1	-2
N#C/C(=C(/O)COC(=O)COc1cccc(Br)c1)c1nc2ccccc2[nH]1	1	6	3	/	-4	20*
O=C(N/N=C/c1c(O)n(-c2ccc(Cl)cn2)c(=O)c2ccccc12)C1CC1	1	-4	3	-5	4	3
CC1CCCC(C)N1CCOc1cc(N)ccc1C#N (stereo not drawn)	/	6	-4	/	10	-2
CC(=O)Cc1cc(O)c2ccccc2c1OC(=O)c1ccc(Br)cc1	0	-1	-5	/	-5	17*
Cc1cc(=O)[nH]c(SCC(=O)Nc2nnc(SCc3ccccc3)s2)n1	1	3	6	1	9	8.8*
O=C(Nc1ccc(Br)c(C(F)(F)F)c1)c1ccc(C(F)(F)F)cc1	16	17	/	/	-12	8.5*
O=Nc1c(O)c2ccccc2c2ccccc12	/	1	8	/	6	4
